Values belong to the compound of their own block, whether it stands above or below them. Where a SMILES comes first, the peptide text is derived from it. [ ]: non-standard residue; d: D form. ξ: configuration not given here. Bip = N[C@@H](Cc1ccc(-c2ccccc2)cc1)C(=O)O; ξTic = O=C(O)C1Cc2ccccc2CN1
Assays:
[1] = biological target: T1, Pituitary adenylate cyclase-activating polypeptide type I receptor (Homo sapiens, UniProt P41586); experiment: Displacement of [125I]Ac-PACAP27 from human recombinant PAC1 receptor expressed in CHO cells by gamma- counter; format: cell-based
Target sequence in this assay (P41586 whole entry): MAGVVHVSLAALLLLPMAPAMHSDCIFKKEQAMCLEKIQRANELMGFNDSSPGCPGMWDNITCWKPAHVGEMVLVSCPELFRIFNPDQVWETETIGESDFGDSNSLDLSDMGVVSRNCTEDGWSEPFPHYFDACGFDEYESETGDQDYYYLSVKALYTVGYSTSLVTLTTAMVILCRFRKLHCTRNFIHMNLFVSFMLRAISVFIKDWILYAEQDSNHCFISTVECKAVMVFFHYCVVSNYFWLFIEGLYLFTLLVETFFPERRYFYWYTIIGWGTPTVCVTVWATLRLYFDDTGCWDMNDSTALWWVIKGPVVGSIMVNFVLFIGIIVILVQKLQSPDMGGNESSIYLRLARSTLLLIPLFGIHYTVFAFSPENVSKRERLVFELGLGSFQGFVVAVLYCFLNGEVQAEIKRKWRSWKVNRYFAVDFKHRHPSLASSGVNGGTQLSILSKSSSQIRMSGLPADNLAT

[2] = biological target: T1, Pituitary adenylate cyclase-activating polypeptide type I receptor; experiment: Agonist activity at human recombinant PAC1 receptor expressed in CHO cells assessed as PACAP38-induced calcium mobilization by FLIPR assay; format: functional, cell-based
Summary of the method: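 CHO cells stably expressing recombinant human PAC1, plated 24 h before assay, loaded with fluo-4 AM for 60 min at 37 °C in the dark, then rinsed into HBSS for 15 min at 37 °C. EC50 and efficacy came from nonlinear regression; 4-10 independent assays in duplicate.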
Target sequence in this assay (P41586 whole entry): as above

[3] = biological target: T1, Pituitary adenylate cyclase-activating polypeptide type I receptor; experiment: Agonist activity at human recombinant PAC1 receptor expressed in CHO cells assessed as PACAP38-induced calcium mobilization by FLIPR assay relative to PACAP38; format: functional, cell-based
Summary of the method: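 CHO cells stably expressing recombinant human PAC1, plated 24 h before assay, loaded with fluo-4 AM for 60 min at 37 °C in the dark, then rinsed into HBSS for 15 min at 37 °C. Peptide was added 18 s into a 150 s read (ex 480/em 525 nm), at final concentrations of 1 × 10-12 to 1 × 10^-5 M. Response was normalised to 1 × 10^-5 M PACAP38 on each plate. EC50 and efficacy came from nonlinear regression; 4-10 independent assays in duplicate.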
Target sequence in this assay (P41586 21-468 limits assumed): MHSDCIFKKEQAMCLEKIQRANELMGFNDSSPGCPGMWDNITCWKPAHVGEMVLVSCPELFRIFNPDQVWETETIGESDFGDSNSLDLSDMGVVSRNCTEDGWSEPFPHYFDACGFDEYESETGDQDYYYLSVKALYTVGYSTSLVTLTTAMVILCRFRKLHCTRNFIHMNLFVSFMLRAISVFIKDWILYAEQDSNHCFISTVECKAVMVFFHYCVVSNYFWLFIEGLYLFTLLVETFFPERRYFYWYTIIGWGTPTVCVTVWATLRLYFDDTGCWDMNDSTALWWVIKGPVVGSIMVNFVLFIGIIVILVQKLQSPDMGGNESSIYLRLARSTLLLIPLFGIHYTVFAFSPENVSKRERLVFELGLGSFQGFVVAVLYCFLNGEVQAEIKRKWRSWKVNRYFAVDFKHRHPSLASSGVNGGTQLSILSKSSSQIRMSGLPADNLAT

SMILES: CC[C@H](C)[C@H](NC(=O)[C@H](C)NC(=O)[C@H](CC(=O)O)NC(=O)[C@H](CO)NC(=O)[C@@H](N)Cc1cnc[nH]1)C(=O)N[C@@H](Cc1ccccc1)C(=O)N[C@H](C(=O)N[C@@H](CC(=O)O)C(=O)N[C@@H](CO)C(=O)N[C@@H](Cc1ccc(O)cc1)C(=O)N[C@@H](CO)C(=O)N[C@@H](CCCNC(=N)N)C(=O)N[C@@H](Cc1ccc(O)cc1)C(=O)N[C@@H](CCCNC(=N)N)C(=O)N[C@@H](CCCCN)C(=O)N[C@@H](CCC(N)=O)C(=O)N[C@@H](CCSC)C(=O)N[C@@H](C)C(=O)N[C@H](C(=O)N[C@@H](CCCCN)C(=O)N[C@@H](CCCCN)C(=O)N[C@@H](Cc1ccc(O)cc1)C(=O)N[C@@H](CC(C)C)C(=O)N[C@@H](C)C(=O)N[C@@H](C)C(=O)N[C@H](C(=O)N[C@@H](CC(C)C)C(N)=O)C(C)C)C(C)C)[C@@H](C)O
- IC50 [1]: 9.1 nM
- EC50 [2]: 20.8 nM
- Emax [3]: 105%

SMILES: CC[C@H](C)[C@H](NC(=O)CNC(=O)[C@H](C)NC(=O)[C@H](CO)NC(=O)[C@@H](N)Cc1cnc[nH]1)C(=O)N[C@@H](Cc1ccccc1)C(=O)N[C@H](C(=O)N[C@@H](CC(=O)O)C(=O)N[C@@H](CO)C(=O)N[C@@H](Cc1ccc(O)cc1)C(=O)N[C@@H](CO)C(=O)N[C@@H](CCCNC(=N)N)C(=O)N[C@@H](Cc1ccc(O)cc1)C(=O)N[C@@H](CCCNC(=N)N)C(=O)N[C@@H](CCCCN)C(=O)N[C@@H](CCC(N)=O)C(=O)N[C@@H](CCSC)C(=O)N[C@@H](C)C(=O)N[C@H](C(=O)N[C@@H](CCCCN)C(=O)N[C@@H](CCCCN)C(=O)N[C@@H](Cc1ccc(O)cc1)C(=O)N[C@@H](CC(C)C)C(=O)N[C@@H](C)C(=O)N[C@@H](C)C(=O)N[C@H](C(=O)N[C@@H](CC(C)C)C(=O)NCC(=O)N[C@@H](CCCCN)C(=O)N[C@@H](CCCNC(=N)N)C(=O)N[C@@H](Cc1ccc(O)cc1)C(=O)N[C@@H](CCCCN)C(=O)N[C@@H](CCC(N)=O)C(=O)N[C@@H](CCCNC(=N)N)C(=O)N[C@H](C(=O)N[C@@H](CCCCN)C(=O)N[C@@H](CC(N)=O)C(=O)N[C@@H](CCCCN)C(N)=O)C(C)C)C(C)C)C(C)C)[C@@H](C)O (H-HSAGIFTDSYSRYRKQMAVKKYLAAVLGKRYKQRVKNK-NH2)
- IC50 [1]: 97.2 nM
- EC50 [2]: 10000 nM
- Emax [3]: 64.1%

SMILES: CC[C@H](C)[C@H](NC(=O)CNC(=O)[C@H](CC(=O)O)NC(=O)[C@H](CO)NC(=O)[C@@H](N)Cc1cnc[nH]1)C(=O)N1Cc2ccccc2CC1C(=O)N[C@H](C(=O)N[C@@H](CC(=O)O)C(=O)N[C@@H](CO)C(=O)N[C@@H](Cc1ccc(O)cc1)C(=O)N[C@@H](CO)C(=O)N[C@@H](CCCNC(=N)N)C(=O)N[C@@H](Cc1ccc(O)cc1)C(=O)N[C@@H](CCCNC(=N)N)C(=O)N[C@@H](CCCCN)C(=O)N[C@@H](CCC(N)=O)C(=O)N[C@@H](CCSC)C(=O)N[C@@H](C)C(=O)N[C@H](C(=O)N[C@@H](CCCCN)C(=O)N[C@@H](CCCCN)C(=O)N[C@@H](Cc1ccc(O)cc1)C(=O)N[C@@H](CC(C)C)C(=O)N[C@@H](C)C(=O)N[C@@H](C)C(=O)N[C@H](C(=O)N[C@@H](CC(C)C)C(=O)NCC(=O)N[C@@H](CCCCN)C(=O)N[C@@H](CCCNC(=N)N)C(=O)N[C@@H](Cc1ccc(O)cc1)C(=O)N[C@@H](CCCCN)C(=O)N[C@@H](CCC(N)=O)C(=O)N[C@@H](CCCNC(=N)N)C(=O)N[C@H](C(=O)N[C@@H](CCCCN)C(=O)N[C@@H](CC(N)=O)C(=O)N[C@@H](CCCCN)C(N)=O)C(C)C)C(C)C)C(C)C)[C@@H](C)O (stereo partly drawn) (H-HSDGI[ξTic]TDSYSRYRKQMAVKKYLAAVLGKRYKQRVKNK-NH2)
- IC50 [1]: 1420 nM
- EC50 [2]: 4010 nM
- Emax [3]: 69.6%

Now from value to compound:

- IC50 [1]: 4 nM
- EC50 [2]: 0.8 nM
- Emax [3]: 101%
SMILES: CC[C@H](C)[C@H](NC(=O)CNC(=O)[C@H](CC(=O)O)NC(=O)[C@H](CO)NC(=O)[C@@H](N)Cc1cnc[nH]1)C(=O)N[C@@H](Cc1ccccc1)C(=O)N[C@@H](C)C(=O)N[C@@H](CC(=O)O)C(=O)N[C@@H](CO)C(=O)N[C@@H](Cc1ccc(O)cc1)C(=O)N[C@@H](CO)C(=O)N[C@@H](CCCNC(=N)N)C(=O)N[C@@H](Cc1ccc(O)cc1)C(=O)N[C@@H](CCCNC(=N)N)C(=O)N[C@@H](CCCCN)C(=O)N[C@@H](CCC(N)=O)C(=O)N[C@@H](CCSC)C(=O)N[C@@H](C)C(=O)N[C@H](C(=O)N[C@@H](CCCCN)C(=O)N[C@@H](CCCCN)C(=O)N[C@@H](Cc1ccc(O)cc1)C(=O)N[C@@H](CC(C)C)C(=O)N[C@@H](C)C(=O)N[C@@H](C)C(=O)N[C@H](C(=O)N[C@@H](CC(C)C)C(=O)NCC(=O)N[C@@H](CCCCN)C(=O)N[C@@H](CCCNC(=N)N)C(=O)N[C@@H](Cc1ccc(O)cc1)C(=O)N[C@@H](CCCCN)C(=O)N[C@@H](CCC(N)=O)C(=O)N[C@@H](CCCNC(=N)N)C(=O)N[C@H](C(=O)N[C@@H](CCCCN)C(=O)N[C@@H](CC(N)=O)C(=O)N[C@@H](CCCCN)C(N)=O)C(C)C)C(C)C)C(C)C (H-HSDGIFADSYSRYRKQMAVKKYLAAVLGKRYKQRVKNK-NH2)

- IC50 [1]: 6.6 nM
- EC50 [2]: 4.1 nM
- Emax [3]: 90.5%
SMILES: CC[C@H](C)[C@H](NC(=O)CNC(=O)[C@H](CC(=O)O)NC(=O)[C@@H](CO)NC(=O)[C@@H](N)Cc1cnc[nH]1)C(=O)N[C@@H](Cc1ccccc1)C(=O)N[C@H](C(=O)N[C@@H](CC(=O)O)C(=O)N[C@@H](CO)C(=O)N[C@@H](Cc1ccc(O)cc1)C(=O)N[C@@H](CO)C(=O)N[C@@H](CCCNC(=N)N)C(=O)N[C@@H](Cc1ccc(O)cc1)C(=O)N[C@@H](CCCNC(=N)N)C(=O)N[C@@H](CCCCN)C(=O)N[C@@H](CCC(N)=O)C(=O)N[C@@H](CCSC)C(=O)N[C@@H](C)C(=O)N[C@H](C(=O)N[C@@H](CCCCN)C(=O)N[C@@H](CCCCN)C(=O)N[C@@H](Cc1ccc(O)cc1)C(=O)N[C@@H](CC(C)C)C(=O)N[C@@H](C)C(=O)N[C@@H](C)C(=O)N[C@H](C(=O)N[C@@H](CC(C)C)C(=O)NCC(=O)N[C@@H](CCCCN)C(=O)N[C@@H](CCCNC(=N)N)C(=O)N[C@@H](Cc1ccc(O)cc1)C(=O)N[C@@H](CCCCN)C(=O)N[C@@H](CCC(N)=O)C(=O)N[C@@H](CCCNC(=N)N)C(=O)N[C@H](C(=O)N[C@@H](CCCCN)C(=O)N[C@@H](CC(N)=O)C(=O)N[C@@H](CCCCN)C(N)=O)C(C)C)C(C)C)C(C)C)[C@@H](C)O

- IC50 [1]: 5.4 nM
- EC50 [2]: 1.1 nM
- Emax [3]: 105%
SMILES: CC[C@H](C)[C@H](NC(=O)CNC(=O)[C@H](CC(=O)O)NC(=O)[C@H](CO)NC(=O)[C@@H](N)Cc1cnc[nH]1)C(=O)N[C@@H](Cc1ccc(-c2ccccc2)cc1)C(=O)N[C@H](C(=O)N[C@@H](CC(=O)O)C(=O)N[C@@H](CO)C(=O)N[C@@H](Cc1ccc(O)cc1)C(=O)N[C@@H](CO)C(=O)N[C@@H](CCCNC(=N)N)C(=O)N[C@@H](Cc1ccc(O)cc1)C(=O)N[C@@H](CCCNC(=N)N)C(=O)N[C@@H](CCCCN)C(=O)N[C@@H](CCC(N)=O)C(=O)N[C@@H](CCSC)C(=O)N[C@@H](C)C(=O)N[C@H](C(=O)N[C@@H](CCCCN)C(=O)N[C@@H](CCCCN)C(=O)N[C@@H](Cc1ccc(O)cc1)C(=O)N[C@@H](CC(C)C)C(=O)N[C@@H](C)C(=O)N[C@@H](C)C(=O)N[C@H](C(=O)N[C@@H](CC(C)C)C(=O)NCC(=O)N[C@@H](CCCCN)C(=O)N[C@@H](CCCNC(=N)N)C(=O)N[C@@H](Cc1ccc(O)cc1)C(=O)N[C@@H](CCCCN)C(=O)N[C@@H](CCC(N)=O)C(=O)N[C@@H](CCCNC(=N)N)C(=O)N[C@H](C(=O)N[C@@H](CCCCN)C(=O)N[C@@H](CC(N)=O)C(=O)N[C@@H](CCCCN)C(N)=O)C(C)C)C(C)C)C(C)C)[C@@H](C)O (H-HSDGI[Bip]TDSYSRYRKQMAVKKYLAAVLGKRYKQRVKNK-NH2)

Source: ChEMBL document CHEMBL1138520, “Molecular and conformational determinants of pituitary adenylate cyclase-activating polypeptide (PACAP) for activation of the PAC1 receptor” (J Med Chem, 2009)
